In one series the test system is HUVEC. Briefly: Antiproliferative activity HUVEC after 96 hrs by MTT assay. (In general: Tetrazolium assays rely on reduction of a dye to a coloured formazan, in cell work by metabolically active cells.)
For the next series, the system named is Bel-7402. Kind of series: Antiproliferative activity human Bel7402 cells after 96 hrs by MTT assay.
Another series concerns MCF7. Kind of series: Antiproliferative activity human MCF7 cells after 96 hrs by MTT assay.
A further series concerns A549. Kind of series: Antiproliferative activity human A549 cells after 96 hrs by MTT assay.
Series [1] can be described thus: Antiproliferative activity human CCC-HPF1 cells after 20 hrs by MTT assay. The class given is cell-based. The note with it: ccc-hpf1, 96 h, in the assay text read “96 hrs” for “20 hrs”. Put shortly:
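HUVECs isolated from fresh umbilical cords and used at passages 3–8, grown in EGM-2. A549 and Bel-7402 in RPMI 1640; MCF-7 and ccc-HPF-1 in DMEM; all at 37 °C, 5% CO2. Seeded 1000 (HUVEC, Bel-7402), 1500 (MCF-7, ccc-HPF-1) or 2000 (A549) cells/well and left 20 h. Compound then added from PBS dilutions (final DMSO 0.1%), triplicate, 96 h. Readout MTT viability; IC50/CC50 from viability versus concentration.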

Where [2] appears, read: Homo sapiens, HUVEC, 96 h, read-out: IC50.
Where [3] appears, read: Homo sapiens, Bel-7402, 96 h, read-out: IC50.
[4] abbreviates: Homo sapiens, MCF7, 96 h, read-out: IC50.
Where [5] appears, read: Homo sapiens, A549, 96 h, read-out: IC50.

Bounds are passed on as bounds.

One may read the IC50 as the point on the concentration scale where inhibition reaches its midpoint. Consider `Cc1ccc(C2C=CCCC2)c(O)c1O` (stereo not given), for which the IC50 with HUVEC (setting [2]) was found to be 27.1 µM; in the series with Bel-7402 (setting [3]) it was 30 µM; in the series on MCF7 (setting [4]), 32.4 µM; with A549 (setting [5]), 35.6 µM.
For the compound `CC1=CC(=O)C(C2C=CCCC2)=CC1=O` (stereo not given), the IC50 was 9.1 µM with HUVEC (setting [2]), ≥ 50 µM in the series on Bel-7402 (setting [3]), ≥ 50 µM with MCF7 (setting [4]) and 30.9 µM in the series on A549 (setting [5]).
Regarding `CC(C)(C)c1cc(O)c(C2CCCCC2)cc1O`, the IC50 was 7.4 µM with HUVEC (setting [2]), 30.3 µM in the series with Bel-7402 (setting [3]), ≥ 50 µM in the series on MCF7 (setting [4]) and 36.3 µM in the series with A549 (setting [5]).
With `Oc1cccc2c1C1CCCCC1O2` (stereo not given), the IC50 result in the series with HUVEC (huvec), with Bel-7402 (bel-7402), with MCF7 (mcf7) and with A549 (a549) was “Not Active” each time. Also, in series [1], the CC50 entry is on record as “Not Active”.
Turning to `Cc1c(O)ccc(C2C=CCCC2)c1O` (stereo not given), the 50% inhibitory concentration (IC50) entry in the series with HUVEC (huvec), in the series with Bel-7402 (bel-7402), in the series on MCF7 (mcf7) and with A549 (a549) was “Not Active” throughout. Also, the CC50 result in series [1] is given as “Not Active”.
For `O=C1C=C(C2C=CCCC2)C(=O)c2ccccc21` (stereo not given), the IC50 in the series with HUVEC (setting [2]) amounted to 26.7 µM; in the series with Bel-7402 (setting [3]), 31.2 µM; in the series with MCF7 (setting [4]), 40.2 µM; in the series on A549 (setting [5]) it was 31.8 µM.
In the same order, the values of `Oc1ccccc1C1C=CCCC1` (stereo not given) are 31.5 µM, ≥ 50 µM, ≥ 50 µM and ≥ 50 µM.
For `Oc1c(C2C=CCCC2)ccc(C2C=CCCC2)c1O` (stereo not given), the IC50 in the series with HUVEC (setting [2]) is 28.8 µM; with Bel-7402 (setting [3]), ≥ 50 µM; in the series with MCF7 (setting [4]), ≥ 50 µM; in the series on A549 (setting [5]), ≥ 50 µM.
Regarding `Cc1cc(O)c(O)c(C2C=CCCC2)c1` (stereo not given), the IC50 is 15.3 µM with HUVEC (setting [2]), 26.9 µM in the series with Bel-7402 (setting [3]), ≥ 50 µM with MCF7 (setting [4]) and 34.4 µM in the series with A549 (setting [5]).
On to `Cc1cc(O)c(O)cc1C1C=CCCC1` (stereo not given), for which the IC50 was 4.7 µM with HUVEC (setting [2]), 8.5 µM in the series on Bel-7402 (setting [3]), 26.4 µM with MCF7 (setting [4]) and 9.5 µM in the series on A549 (setting [5]).
Consider `Cc1c(O)c(C2C=CCCC2)cc(C2C=CCCC2)c1O` (stereo not given), for which the IC50 in the series with HUVEC (setting [2]) is 33 µM; in the series with Bel-7402 (setting [3]), ≥ 50 µM; in the series with MCF7 (setting [4]), ≥ 50 µM; in the series with A549 (setting [5]), ≥ 50 µM.
As to `Oc1cc(C2C=CCCC2)c(O)cc1C1C=CCCC1` (stereo not given), the IC50 was 2 µM in the series on HUVEC (setting [2]), ≥ 50 µM in the series on Bel-7402 (setting [3]), ≥ 50 µM in the series with MCF7 (setting [4]) and ≥ 50 µM in the series with A549 (setting [5]).
For the compound `Oc1c(C2C=CCCC2)ccc2ccccc12` (stereo not given), the IC50 with HUVEC (setting [2]) is 22 µM; in the series with Bel-7402 (setting [3]) it was ≥ 50 µM; in the series on MCF7 (setting [4]), ≥ 50 µM; in the series on A549 (setting [5]), ≥ 50 µM.
With `Cc1cc(O)c(O)cc1C1CCCCC1`, the IC50 with HUVEC (setting [2]) came out at 8.3 µM; in the series with Bel-7402 (setting [3]), 22.7 µM; in the series on MCF7 (setting [4]), 31.1 µM; in the series with A549 (setting [5]), 27.7 µM.
For `O=C1C=C(C2C=CCCC2)C(=O)C=C1C1C=CCCC1` (stereo not given) the same measures were 6.2 µM, ≥ 50 µM, ≥ 50 µM and ≥ 50 µM.
Consider `CC(C)(C)c1cc(O)c(C2C=CCCC2)cc1O` (stereo not given), for which the IC50 is 1.4 µM in the series on HUVEC (setting [2]), ≥ 50 µM with Bel-7402 (setting [3]), ≥ 50 µM with MCF7 (setting [4]) and ≥ 50 µM in the series with A549 (setting [5]).
On to `CC(C)(C)C1=CC(=O)C(C2C=CCCC2)=CC1=O` (stereo not given), for which the IC50 in the series on HUVEC (setting [2]) is 6.8 µM; with Bel-7402 (setting [3]), ≥ 50 µM; with MCF7 (setting [4]), ≥ 50 µM; with A549 (setting [5]), ≥ 50 µM.
As for `CC(C)(C)c1cc2c(cc1O)C1CCCCC1O2` (stereo not given), the IC50 in the series with HUVEC (setting [2]) was 22.4 µM; with Bel-7402 (setting [3]), ≥ 50 µM; in the series on MCF7 (setting [4]) it was ≥ 50 µM; in the series on A549 (setting [5]) it was ≥ 50 µM.
For the compound `CC(C)(C)c1cc(O)cc(C2C=CCCC2)c1O` (stereo not given), the 50% inhibitory concentration (IC50) was 11.6 µM with HUVEC (setting [2]), ≥ 50 µM in the series with Bel-7402 (setting [3]), ≥ 50 µM with MCF7 (setting [4]) and ≥ 50 µM in the series on A549 (setting [5]).
For the compound `Oc1cc(C2CCCCC2)c(O)cc1C1CCCCC1`, the IC50 in the series on HUVEC (setting [2]) was 8.2 µM; in the series on Bel-7402 (setting [3]), ≥ 50 µM; in the series with MCF7 (setting [4]), ≥ 50 µM; with A549 (setting [5]) it was ≥ 50 µM.
Regarding `O=C1C=C(C2CCCCC2)C(=O)C=C1C1CCCCC1`, the IC50 in the series with HUVEC (setting [2]) was 7.8 µM; in the series on Bel-7402 (setting [3]) it was 31.3 µM; with MCF7 (setting [4]), ≥ 50 µM; in the series on A549 (setting [5]) it was 31.9 µM.
Turning to `CC(C)(C)C1=CC(=O)C(C2CCCCC2)=CC1=O`, the IC50 was 6 µM with HUVEC (setting [2]), ≥ 50 µM in the series with Bel-7402 (setting [3]), ≥ 50 µM with MCF7 (setting [4]) and ≥ 50 µM in the series on A549 (setting [5]).
For the compound `Cc1cc(O)c2c(c1)OC1CCCCC21` (stereo not given), the IC50 entry with HUVEC (huvec), in the series with Bel-7402 (bel-7402), with MCF7 (mcf7) and in the series on A549 (a549) was “Not Active” in each case. Besides, the CC50 result in series [1] is given as “Not Active”.
As to `CC(C)(C)c1cc(O)c(O)c(C2C=CCCC2)c1` (stereo not given), the IC50 in the series with HUVEC (setting [2]) is 10 µM; in the series with Bel-7402 (setting [3]) it was ≥ 50 µM; in the series on MCF7 (setting [4]), ≥ 50 µM; in the series with A549 (setting [5]), ≥ 50 µM.
On to `Cc1cc(O)c(C2C=CCCC2)c(O)c1` (stereo not given), for which the IC50 entry in the series on HUVEC (huvec), in the series on Bel-7402 (bel-7402), with MCF7 (mcf7) and with A549 (a549) was “Not Active” in each case. The CC50 entry in series [1] was “Not Active”.
On to `CO[C@@H]1[C@H](OC(=O)NC(=O)CCl)CCC2(CO2)[C@H]1[C@@]1(C)O[C@@H]1CC=C(C)C` (single isomer, unassigned) [O-CHLOROACETYLCARBAMOYLFUMAGILLOL], for which the IC50 with HUVEC (setting [2]) was 0.0089 µM; with Bel-7402 (setting [3]), ≥ 50 µM; with MCF7 (setting [4]), ≥ 50 µM; in the series with A549 (setting [5]), 50 µM.
On to `COc1cccc2c1C(=O)c1c(O)c3c(c(O)c1C2=O)C[C@@](O)(C(=O)CO)C[C@@H]3O[C@H]1C[C@H](N)[C@H](O)[C@H](C)O1` [DOXORUBICIN], for which the 50% inhibitory concentration (IC50) in the series with Bel-7402 (setting [3]) came to 0.58 µM.
Consider `CC(=O)O[C@H]1C(=O)[C@@]2(C)[C@H]([C@H](OC(=O)c3ccccc3)[C@]3(O)C[C@H](OC(=O)[C@H](O)[C@@H](NC(=O)c4ccccc4)c4ccccc4)C(C)=C1C3(C)C)[C@]1(OC(C)=O)CO[C@@H]1C[C@@H]2O` [PACLITAXEL], for which the IC50 with A549 (setting [5]) is 0.0049 µM.

(Values after ChEMBL document CHEMBL1165851, “Synthesis and inhibitory evaluation of cyclohexen-2-yl- and cyclohexyl-substituted phenols and quinones to endothelial cell and cancer cells” (Eur J Med Chem, 2010).)
